Legend:
[1] = target: RAF proto-oncogene serine/threonine-protein kinase (Homo sapiens, UniProt P04049); assay: Inhibition of human wild type CRAF using myelin basic protein as substrate in presence of [gamma-33P]ATP incubated for 40 mins by scintillation counting method
[2] = target: Serine/threonine-protein kinase/endoribonuclease IRE1 (Homo sapiens, UniProt O75460); assay: Inhibition of ERN1 (unknown origin) incubated for 1 hr by qPCR analysis
In short: (§1)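 Competition binding assay. Kinases were either T7-phage-tagged (grown in an E. coli BL21-derived host) or expressed in HEK-293 cells and DNA-tagged. […] Bound kinase was eluted with non-biotinylated ligand and quantified by qPCR.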

[3] = target: Fibroblast growth factor receptor 1 (Homo sapiens, UniProt P11362); assay: Inhibition of FGFR1 (unknown origin) incubated for 1 hr by qPCR analysis
Sequence of Fibroblast growth factor receptor 1 (P11362 whole entry): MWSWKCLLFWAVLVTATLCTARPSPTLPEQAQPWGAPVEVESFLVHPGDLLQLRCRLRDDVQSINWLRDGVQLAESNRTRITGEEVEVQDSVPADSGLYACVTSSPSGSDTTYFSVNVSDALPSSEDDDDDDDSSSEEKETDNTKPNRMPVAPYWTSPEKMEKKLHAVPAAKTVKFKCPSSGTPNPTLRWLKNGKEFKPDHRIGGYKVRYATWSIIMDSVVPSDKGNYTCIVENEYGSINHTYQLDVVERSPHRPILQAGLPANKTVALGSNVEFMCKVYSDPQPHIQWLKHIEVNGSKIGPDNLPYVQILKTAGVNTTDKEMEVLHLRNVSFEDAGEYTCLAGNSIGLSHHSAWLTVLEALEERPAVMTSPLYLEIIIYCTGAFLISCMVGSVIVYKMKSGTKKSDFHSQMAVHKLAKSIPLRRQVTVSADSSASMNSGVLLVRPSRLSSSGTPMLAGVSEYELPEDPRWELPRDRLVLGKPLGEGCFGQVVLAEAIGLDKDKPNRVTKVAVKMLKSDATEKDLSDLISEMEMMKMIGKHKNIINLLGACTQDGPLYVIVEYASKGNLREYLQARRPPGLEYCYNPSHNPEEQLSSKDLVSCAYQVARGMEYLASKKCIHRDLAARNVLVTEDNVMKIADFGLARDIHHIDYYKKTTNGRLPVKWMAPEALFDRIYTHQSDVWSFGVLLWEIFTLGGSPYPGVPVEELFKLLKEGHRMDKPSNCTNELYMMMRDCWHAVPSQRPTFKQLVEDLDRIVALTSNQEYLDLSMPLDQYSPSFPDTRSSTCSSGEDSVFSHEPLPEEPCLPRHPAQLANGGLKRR

[4] = target: T1, Receptor-type tyrosine-protein kinase FLT3 (Homo sapiens, UniProt P36888); assay: Inhibition of FLT3 (unknown origin) incubated for 1 hr by qPCR analysis; in short: as §1
T1 sequence (P36888 whole entry): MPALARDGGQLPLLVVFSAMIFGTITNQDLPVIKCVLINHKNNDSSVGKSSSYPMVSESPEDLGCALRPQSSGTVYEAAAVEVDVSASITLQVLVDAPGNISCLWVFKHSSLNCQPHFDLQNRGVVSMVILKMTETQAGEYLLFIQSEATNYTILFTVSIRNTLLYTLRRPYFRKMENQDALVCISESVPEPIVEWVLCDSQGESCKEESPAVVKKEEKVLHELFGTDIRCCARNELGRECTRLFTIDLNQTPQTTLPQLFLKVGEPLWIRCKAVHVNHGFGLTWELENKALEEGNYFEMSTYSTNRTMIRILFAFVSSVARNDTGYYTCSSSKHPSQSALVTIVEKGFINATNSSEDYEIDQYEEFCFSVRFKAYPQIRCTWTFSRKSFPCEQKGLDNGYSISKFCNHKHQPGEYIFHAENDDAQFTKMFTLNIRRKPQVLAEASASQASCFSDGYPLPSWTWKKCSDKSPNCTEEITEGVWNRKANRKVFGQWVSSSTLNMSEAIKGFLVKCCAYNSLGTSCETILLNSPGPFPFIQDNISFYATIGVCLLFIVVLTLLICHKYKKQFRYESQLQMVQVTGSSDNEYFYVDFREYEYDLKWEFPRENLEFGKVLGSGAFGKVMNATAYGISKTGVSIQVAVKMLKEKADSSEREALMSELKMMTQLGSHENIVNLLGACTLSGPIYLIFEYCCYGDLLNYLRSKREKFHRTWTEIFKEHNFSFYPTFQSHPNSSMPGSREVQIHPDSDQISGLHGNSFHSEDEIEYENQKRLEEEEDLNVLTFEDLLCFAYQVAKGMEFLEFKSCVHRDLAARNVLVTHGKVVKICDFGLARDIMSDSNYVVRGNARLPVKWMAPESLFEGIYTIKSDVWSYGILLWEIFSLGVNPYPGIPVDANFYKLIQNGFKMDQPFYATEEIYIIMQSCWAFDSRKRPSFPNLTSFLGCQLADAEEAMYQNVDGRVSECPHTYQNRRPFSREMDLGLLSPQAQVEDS

[5] = target: BDNF/NT-3 growth factors receptor (Homo sapiens, UniProt Q16620); assay: Inhibition of NTRK2 (unknown origin) incubated for 1 hr by qPCR analysis
Sequence of BDNF/NT-3 growth factors receptor (Q16620 whole entry): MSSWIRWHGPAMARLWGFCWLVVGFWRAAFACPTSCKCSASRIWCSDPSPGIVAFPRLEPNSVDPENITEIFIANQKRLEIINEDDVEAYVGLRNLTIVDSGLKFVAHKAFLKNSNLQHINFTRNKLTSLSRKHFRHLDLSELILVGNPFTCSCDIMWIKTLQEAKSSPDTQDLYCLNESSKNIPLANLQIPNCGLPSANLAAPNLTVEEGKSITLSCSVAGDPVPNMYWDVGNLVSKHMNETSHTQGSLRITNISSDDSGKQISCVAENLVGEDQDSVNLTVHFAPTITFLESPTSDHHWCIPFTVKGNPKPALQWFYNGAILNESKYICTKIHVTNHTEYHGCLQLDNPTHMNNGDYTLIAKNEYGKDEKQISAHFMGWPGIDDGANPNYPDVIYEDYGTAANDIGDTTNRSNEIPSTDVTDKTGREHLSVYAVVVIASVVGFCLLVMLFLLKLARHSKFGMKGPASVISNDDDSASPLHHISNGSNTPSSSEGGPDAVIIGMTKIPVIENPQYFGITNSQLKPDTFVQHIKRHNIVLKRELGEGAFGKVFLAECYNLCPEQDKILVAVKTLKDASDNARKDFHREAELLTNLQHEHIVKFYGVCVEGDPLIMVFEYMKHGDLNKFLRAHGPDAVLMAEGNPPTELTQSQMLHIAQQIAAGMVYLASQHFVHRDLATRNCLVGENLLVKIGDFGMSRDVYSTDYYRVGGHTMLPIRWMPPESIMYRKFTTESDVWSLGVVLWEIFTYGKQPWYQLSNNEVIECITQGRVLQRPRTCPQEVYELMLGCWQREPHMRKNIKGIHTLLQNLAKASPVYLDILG

[6] = tested on: Panel melanoma (Carcinoma cell lines); assay: Antiproliferative activity against human Panel melanoma (Carcinoma cell lines) assessed as cell growth inhibition measured after 48 hrs by SRB assay
[7] = tested on: Panel breast (Carcinoma cell lines); assay: Antiproliferative activity against human Panel breast (Carcinoma cell lines) assessed as cell growth inhibition measured after 48 hrs by SRB assay
LOX IMVI = assay: Antiproliferative activity against human LOX IMVI cells assessed as cell growth inhibition measured after 48 hrs by SRB assay
Malme-3M [8] = assay: Antiproliferative activity against human Malme-3M cells assessed as cell growth inhibition measured after 48 hrs by SRB assay
MDA-MB-435 = assay: Antiproliferative activity against human MDA-MB-435 cells assessed as cell growth inhibition measured after 48 hrs by SRB assay; settings: MDA-MB-435, 48 h
SK-MEL-2 [9] = assay: Antiproliferative activity against human SK-MEL-2 cells assessed as cell growth inhibition measured after 48 hrs by SRB assay; settings: SK-MEL-2, 48 h
SK-MEL-5 = assay: Antiproliferative activity against human SK-MEL-5 cells assessed as cell growth inhibition measured after 48 hrs by SRB assay; settings: SK-MEL-5, 48 h
UACC-257 = assay: Antiproliferative activity against human UACC-257 cells assessed as cell growth inhibition measured after 48 hrs by SRB assay; settings: UACC-257, 48 h
Malme-3M [10] = assay: Antiproliferative activity against human Malme-3M cells assessed as total growth inhibition measured after 48 hrs by SRB assay
M14 = assay: Antiproliferative activity against human M14 cells assessed as total growth inhibition measured after 48 hrs by SRB assay; settings: M14, 48 h
SK-MEL-2 [11] = assay: Antiproliferative activity against human SK-MEL-2 cells assessed as total growth inhibition measured after 48 hrs by SRB assay; settings: SK-MEL-2, 48 h
[12] = Cytotoxicity against human BJ cells assessed as cell growth inhibition incubated for 48 hrs by MTT assay; format: toxicity, cell-based
In short: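 BJ1 normal skin fibroblasts were seeded at 10 × 10³ cells/well with compound in triplicate wells and grown in DMEM-F12 at 37 °C, 5% CO₂, across an eight-point dilution series. Growth inhibition was calculated as (1 − T/C) × 100, and IC50 was taken from the dose–response curve.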

[13] = tested on: Panel leukemia (Carcinoma cell lines); assay: cells; settings: Homo sapiens, 48 h, read-out: INH
[14] = tested on: Panel CNS (Carcinoma cell lines); assay: cells; settings: Homo sapiens, 48 h, read-out: INH
[15] = tested on: Panel melanoma (Carcinoma cell lines); assay: cells; settings: Homo sapiens, 48 h, read-out: INH
[16] = tested on: Panel ovarian (Carcinoma cell lines); assay: cells; settings: Homo sapiens, 48 h, read-out: INH

Sequence of RAF proto-oncogene serine/threonine-protein kinase (P04049 whole entry): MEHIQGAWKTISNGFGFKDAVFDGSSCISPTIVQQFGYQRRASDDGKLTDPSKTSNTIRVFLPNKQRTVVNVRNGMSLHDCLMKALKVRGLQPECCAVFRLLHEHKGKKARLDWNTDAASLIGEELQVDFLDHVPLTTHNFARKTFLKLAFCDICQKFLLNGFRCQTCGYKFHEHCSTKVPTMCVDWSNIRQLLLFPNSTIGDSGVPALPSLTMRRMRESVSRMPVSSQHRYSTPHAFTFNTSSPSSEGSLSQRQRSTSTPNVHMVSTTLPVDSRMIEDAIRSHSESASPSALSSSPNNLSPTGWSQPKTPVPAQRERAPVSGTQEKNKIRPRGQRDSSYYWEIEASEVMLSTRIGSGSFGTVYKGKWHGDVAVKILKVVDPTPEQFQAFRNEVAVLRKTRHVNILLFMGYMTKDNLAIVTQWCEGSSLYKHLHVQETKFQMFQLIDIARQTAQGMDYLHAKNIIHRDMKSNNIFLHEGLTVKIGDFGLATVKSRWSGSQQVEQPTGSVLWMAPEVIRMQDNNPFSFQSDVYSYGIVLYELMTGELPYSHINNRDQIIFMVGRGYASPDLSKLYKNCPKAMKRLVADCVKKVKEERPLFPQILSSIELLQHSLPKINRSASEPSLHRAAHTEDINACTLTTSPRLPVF
Sequence of Serine/threonine-protein kinase/endoribonuclease IRE1 (O75460 whole entry): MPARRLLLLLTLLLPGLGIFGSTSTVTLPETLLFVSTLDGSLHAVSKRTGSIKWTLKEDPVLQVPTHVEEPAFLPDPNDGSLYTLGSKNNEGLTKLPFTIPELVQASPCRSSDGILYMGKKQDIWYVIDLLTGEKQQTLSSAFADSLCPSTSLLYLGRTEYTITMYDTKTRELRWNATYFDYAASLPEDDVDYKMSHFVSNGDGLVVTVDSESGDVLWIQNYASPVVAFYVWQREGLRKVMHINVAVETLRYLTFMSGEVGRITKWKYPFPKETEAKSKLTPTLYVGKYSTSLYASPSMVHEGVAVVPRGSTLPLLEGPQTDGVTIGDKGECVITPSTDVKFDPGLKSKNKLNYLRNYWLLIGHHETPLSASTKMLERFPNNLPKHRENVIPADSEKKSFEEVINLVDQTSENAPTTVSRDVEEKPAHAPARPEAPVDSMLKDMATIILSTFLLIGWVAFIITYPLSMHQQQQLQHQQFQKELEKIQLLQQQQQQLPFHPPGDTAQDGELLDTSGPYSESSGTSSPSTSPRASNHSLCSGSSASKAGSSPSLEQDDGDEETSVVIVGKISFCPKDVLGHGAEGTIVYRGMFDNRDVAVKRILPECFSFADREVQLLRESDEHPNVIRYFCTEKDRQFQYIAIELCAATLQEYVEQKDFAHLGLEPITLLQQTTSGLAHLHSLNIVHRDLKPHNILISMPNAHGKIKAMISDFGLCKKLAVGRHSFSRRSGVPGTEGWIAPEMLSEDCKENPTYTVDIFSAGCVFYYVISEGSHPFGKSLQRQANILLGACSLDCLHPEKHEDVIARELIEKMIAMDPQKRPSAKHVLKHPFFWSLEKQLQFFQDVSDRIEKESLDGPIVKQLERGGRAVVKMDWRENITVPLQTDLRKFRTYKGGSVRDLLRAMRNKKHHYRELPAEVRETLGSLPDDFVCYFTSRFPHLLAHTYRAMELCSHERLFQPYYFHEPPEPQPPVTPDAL

- IC50 [1]: 5 nM
- IC50 [2]: 10.2 µM
- IC50 [3]: 10.6 µM
- IC50 [4]: 1480 nM
- IC50 [5]: 10.3 µM
- IC50 [6]: 2030 nM
- IC50 [7]: 2410 nM
- IC50 (MDA-MB-435): 2000 nM
- IC50 (SK-MEL-2 [9]): 2320 nM
- IC50 (SK-MEL-5): 1060 nM
SMILES: O=S(=O)(NCCCNc1nccc(-c2c(-c3cccc(O)c3)nc3sccn23)n1)c1cccc(F)c1
- IC50 (LOX IMVI): 1910 nM
- IC50 (Malme-3M [8]): 2600 nM
- IC50 (UACC-257): 2850 nM
- TGI (Malme-3M [10]): 7.86 µM
- TGI (M14): 10.2 µM
- TGI (SK-MEL-2 [11]): 6.57 µM
- IC50 at 48 h [12]: 45.2 µM
- inhibition at 10 µM [13]: 93.8%
- inhibition at 10 µM [14]: 83.1%
- inhibition at 10 µM [15]: 101%
- inhibition at 10 µM [16]: 75%

Source: ChEMBL document CHEMBL5046217, “Discovery of New Imidazo[2,1-b]thiazole Derivatives as Potent Pan-RAF Inhibitors with Promising In Vitro and In Vivo Anti-melanoma Activity” (J Med Chem, 2021)
